Results: ChEMBL document CHEMBL3352407, “Griseorhodins D-F, neuroactive intermediates and end products of post-PKS tailoring modification in Griseorhodin biosynthesis” (J Nat Prod, 2014)
Active and inactive are the calls of the source. No cut-off for these calls is given here.

What was measured:
DRG neuron [1] = test: Increase in Ca2+ uptake in mouse DRG neurons at 10 ug/ml by Fura-2 dye-based fluorescence microscopy in presence of KCl relative to control; type: functional
Procedure, shortened: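 Mouse DRG cells plated in medium with additives and loaded with the Ca2+ dye Fura-2 AM. Compound applied at 10 μg/mL, then 25 mM KCl added. Ca2+ influx compared with control cells in the same well.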

DRG neuron [2] = test: Induction of depolarization of mouse DRG neurons at 10 ug/ml by Fura-2 dye-based fluorescence microscopy; type: functional
Procedure, shortened: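 Dorsal root ganglion cells were taken from mice, plated in medium with additives and loaded with Fura-2 AM. Intracellular Ca2+ was followed as the read-out while compound was applied at 10 μg/mL. This was followed by 25 mM KCl, with responses compared against control cells in the same well.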

With CC(=O)Cc1cc2c(c(O)c1C(=O)O)-c1cc3c(c(O)c1CC2)C(=O)c1c(O)cc(O)cc1[C@H]3[C@H]1c2cc(O)cc(O)c2C(=O)c2c1cc1c(c2O)CCc2cc(CC(C)=O)c(C(=O)O)c(O)c2-1 (stereo in doubt; 1b) the Activity (DRG neuron [1]) was “Active” and the Activity (DRG neuron [2]) was “inactive”.
For CC(=O)Cc1cc2c(c(O)c1C(=O)O)-c1cc3c(c(O)c1CC2)C(=O)c1c(O)cc(O)cc1[C@H]3[C@H]1c2cc(O)cc(O)c2C(=O)c2c1cc1c(c2O)CCc2cc(CC(C)=O)c(C(=O)O)c(O)c2-1 (stereo in doubt; 1a), the Activity (DRG neuron [1]) was “Active” and the Activity (DRG neuron [2]) was “inactive”.
